Test results from ChEMBL document CHEMBL2021878, “Discovery of Potent Dual PPARα Agonists/CB1 Ligands” (ACS Med Chem Lett, 2011).
The source made the active and inactive calls. No cut-off for these calls is given here.

Tests used:
[1] = biological target: Cannabinoid receptor 1 (Mus musculus) (UniProt P47746); experiment: Antagonist activity at CB1 receptor in ICR mouse vas deferens assessed as inhibition of ACEA-stimulated electrically-induced muscle contraction at 2 x 10^-6 M; assay type: functional, tissue-based
Method in brief: (§1)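 Mouse vas deferens under electrical stimulation. Tissues were preincubated with compound at 10^-6 or 2 × 10^-6 M, then increasing concentrations of the CB1 agonist ACEA were added. Mean ± SEM, n = 6–8.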

[2] = biological target: Cannabinoid receptor 1 (Mus musculus) (UniProt P47746); experiment: Agonist activity at CB1 receptor in ICR mouse vas deferens assessed as effect on amplitude of nonstimulated muscle contraction at 10^-7 to 1.8 x 10^-5 M relative to control; assay type: functional, tissue-based
Method in brief: (§2)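 Mouse vas deferens, electrically stimulated nerve-smooth muscle preparation. Compounds tested at 10^-7 to 1.8 × 10^-5 M for effects on the nonstimulated basal recording and on the amplitude of electrically evoked contractions. Read-out was % inhibition of evoked contraction compared with vehicle.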

[3] = biological target: Cannabinoid receptor 1 (Homo sapiens, UniProt P21554); experiment: Displacement of [3H]-CP55940 from CB1 receptor after 90 mins by liquid scintillation counting
[4] = biological target: T1, Peroxisome proliferator-activated receptor alpha (Homo sapiens, UniProt Q07869); experiment: Agonist activity at human PPARalpha expressed in MCF7 cells co-transfected CPTI DR1-type RE after 6 hrs by luciferase reporter gene assay; assay type: functional, cell-based
T1 sequence (Q07869 whole entry): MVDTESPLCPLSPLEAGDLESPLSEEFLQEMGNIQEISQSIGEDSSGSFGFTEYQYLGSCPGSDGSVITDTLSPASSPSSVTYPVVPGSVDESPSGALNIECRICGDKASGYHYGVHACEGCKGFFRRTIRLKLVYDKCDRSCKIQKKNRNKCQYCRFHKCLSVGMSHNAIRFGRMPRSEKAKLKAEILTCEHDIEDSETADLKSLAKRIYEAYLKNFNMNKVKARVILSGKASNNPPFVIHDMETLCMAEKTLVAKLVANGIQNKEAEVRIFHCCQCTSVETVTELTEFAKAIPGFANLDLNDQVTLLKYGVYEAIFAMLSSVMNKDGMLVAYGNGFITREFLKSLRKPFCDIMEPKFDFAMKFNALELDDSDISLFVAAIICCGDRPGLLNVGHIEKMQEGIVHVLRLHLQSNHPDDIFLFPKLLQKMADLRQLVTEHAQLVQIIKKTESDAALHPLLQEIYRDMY
Method in brief: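 Luciferase reporter assay in extracts of MCF-7 cells transiently transfected with a human CPTI DR1-type response element reporter (four copies), plus PPARα, RXRα and NCoR vectors. Cells exposed 6 h to compounds at 10 μM, DMSO as solvent control. Basal and ligand-induced activity recorded.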

[5] = biological target: Cannabinoid receptor 1 (Mus musculus) (UniProt P47746); experiment: Antagonist activity at CB1 receptor in ICR mouse vas deferens assessed as inhibition of ACEA-stimulated electrically-induced muscle contraction at 10^-6 M; assay type: functional, tissue-based; method in brief: as §1
[6] = tested on: Rattus norvegicus; experiment: Inhibition of food intake in Wistar rat at 0.03 to 3 mg/kg, ip after 30 to 240 mins; assay type: functional, organism-based
[7] = biological target: Cannabinoid receptor 1 (Mus musculus) (UniProt P47746); experiment: Agonist activity at CB1 receptor in ICR mouse vas deferens assessed as inhibition of amplitude of electrically-stimulated muscle contraction at 10^-7 to 1.8 x 10^-5 M relative to control; assay type: functional, tissue-based; method in brief: as §2
[8] = biological target: Cannabinoid receptor 2 (Mus musculus) (UniProt P47936); experiment: Antagonist activity at CB2 receptor in ICR mouse vas deferens assessed as inhibition of JWH-015-stimulated electrically-induced muscle contraction; assay type: functional, tissue-based
[9] = biological target: T1, Peroxisome proliferator-activated receptor alpha; experiment: Agonist activity at human PPARalpha expressed in MCF7 cells co-transfected CPTI DR1-type RE after 16 hrs by luciferase reporter gene assay; assay type: functional, cell-based
Method in brief: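 Luciferase reporter assay in extracts of MCF-7 cells transiently transfected with a reporter carrying four copies of the human CPTI DR1-type response element, plus PPARα, RXRα and NCoR expression vectors. Cells treated 16 h with compounds at 10 μM, DMSO as solvent control. Mean of at least three experiments with SD; two-tailed paired Student's t-test against solvent.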

[10] = biological target: Cannabinoid receptor 2 (Homo sapiens) (UniProt P34972); experiment: Displacement of [3H]-CP55940 from CB2 receptor after 90 mins by liquid scintillation counting
Cannabinoid receptor 2 (Homo sapiens), sequence (P34972 whole entry): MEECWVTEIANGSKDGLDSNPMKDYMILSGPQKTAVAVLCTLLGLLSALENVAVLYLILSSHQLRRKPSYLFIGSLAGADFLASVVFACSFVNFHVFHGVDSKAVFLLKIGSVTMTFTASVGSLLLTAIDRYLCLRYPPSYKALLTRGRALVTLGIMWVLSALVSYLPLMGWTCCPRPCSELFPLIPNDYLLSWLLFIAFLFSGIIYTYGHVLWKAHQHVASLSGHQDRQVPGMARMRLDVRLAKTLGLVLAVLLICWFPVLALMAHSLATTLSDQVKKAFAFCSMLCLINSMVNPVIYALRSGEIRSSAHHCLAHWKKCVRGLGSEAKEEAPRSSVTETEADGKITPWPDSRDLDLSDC

Cannabinoid receptor 1, sequence (P21554 whole entry): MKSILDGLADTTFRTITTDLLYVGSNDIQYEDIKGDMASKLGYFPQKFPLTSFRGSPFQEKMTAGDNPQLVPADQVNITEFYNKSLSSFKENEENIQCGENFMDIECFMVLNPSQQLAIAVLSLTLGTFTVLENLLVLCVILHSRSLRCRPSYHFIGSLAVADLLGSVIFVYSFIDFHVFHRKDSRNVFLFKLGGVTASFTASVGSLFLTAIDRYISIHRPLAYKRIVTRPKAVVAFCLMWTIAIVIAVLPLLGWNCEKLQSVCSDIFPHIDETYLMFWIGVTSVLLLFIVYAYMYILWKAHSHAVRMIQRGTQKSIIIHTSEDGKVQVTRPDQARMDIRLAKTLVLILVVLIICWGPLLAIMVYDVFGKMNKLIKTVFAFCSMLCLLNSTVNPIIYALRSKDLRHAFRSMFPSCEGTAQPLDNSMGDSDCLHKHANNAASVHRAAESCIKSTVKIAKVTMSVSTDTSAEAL
Cannabinoid receptor 1 (Mus musculus), sequence (P47746 whole entry): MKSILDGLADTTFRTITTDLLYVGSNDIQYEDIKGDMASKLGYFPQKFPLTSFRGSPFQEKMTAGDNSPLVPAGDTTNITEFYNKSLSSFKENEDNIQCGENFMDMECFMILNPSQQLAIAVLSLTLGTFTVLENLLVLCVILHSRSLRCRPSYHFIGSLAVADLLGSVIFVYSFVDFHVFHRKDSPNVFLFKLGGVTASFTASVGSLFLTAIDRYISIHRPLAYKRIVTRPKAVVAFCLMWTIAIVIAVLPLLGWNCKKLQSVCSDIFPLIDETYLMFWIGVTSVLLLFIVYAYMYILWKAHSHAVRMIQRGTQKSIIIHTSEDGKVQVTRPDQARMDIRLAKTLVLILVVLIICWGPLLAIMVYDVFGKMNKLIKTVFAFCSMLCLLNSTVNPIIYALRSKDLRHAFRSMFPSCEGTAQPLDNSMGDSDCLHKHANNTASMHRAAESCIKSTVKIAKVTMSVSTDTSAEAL
Cannabinoid receptor 2 (Mus musculus), sequence (P47936 whole entry): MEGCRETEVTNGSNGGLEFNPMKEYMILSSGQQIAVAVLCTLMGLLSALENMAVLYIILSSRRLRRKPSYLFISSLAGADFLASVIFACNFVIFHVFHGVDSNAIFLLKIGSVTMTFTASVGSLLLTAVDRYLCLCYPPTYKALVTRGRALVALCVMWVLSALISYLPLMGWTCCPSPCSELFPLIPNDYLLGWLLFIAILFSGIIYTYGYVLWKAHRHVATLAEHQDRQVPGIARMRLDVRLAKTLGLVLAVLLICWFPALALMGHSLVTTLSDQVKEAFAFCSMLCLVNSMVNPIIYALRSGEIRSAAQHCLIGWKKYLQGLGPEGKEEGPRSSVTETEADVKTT

Question: How did the Activity [1] turn out when `Cc1c(C(=O)Nc2ccc(O)cc2)nn(-c2ccc(Cl)cc2Cl)c1-c1ccc(Cl)cc1` was run?
Answer: Active

Question: And the Activity [2]?
Answer: inactive

Question: And the Ki [3]?
Answer: 4.6 nM

Question: And the EC50 [4]?
Answer: 971 nM

Question: And the Activity [5]?
Answer: Active

Question: What about the inhibition [6] of the same compound?
Answer: inactive

Question: And the inhibition [7]?
Answer: < 10%

Question: What about the Activity [8] of the same compound?
Answer: Active

Question: Which results are given for `Cc1c(C(=O)Nc2cccc(O)c2)nn(-c2ccc(Cl)cc2Cl)c1-c1ccc(Cl)cc1`?
Answer: Ki [3]: 52 nM; EC50 [4]: 887 nM; EC50 [9]: 989 nM

Question: For `CCOC(=O)C(C)(C)Oc1cccc(NC(=O)c2nn(-c3ccc(Cl)cc3Cl)c(-c3ccc(Cl)cc3)c2C)c1`, which Activity [1] is on record?
Answer: Active

Question: What about the Activity [2] of the same compound?
Answer: inactive

Question: What about the Ki [3] of the same compound?
Answer: 65 nM

Question: What about the EC50 [4] of the same compound?
Answer: 856 nM

Question: And the Activity [5]?
Answer: Active

Question: What about the inhibition [6] of the same compound?
Answer: inactive

Question: What about the EC50 [9] of the same compound?
Answer: 743 nM

Question: And the inhibition [7]?
Answer: < 10%

Question: What about the Activity [8] of the same compound?
Answer: inactive

Question: Which Ki [3] does the source give for `CCOC(=O)C(C)(C)Oc1ccc(NC(=O)c2nn(-c3ccc(Cl)cc3Cl)c(-c3ccc(Cl)cc3)c2C)cc1` here?
Answer: 109 nM

Question: What about the EC50 [4] of the same compound?
Answer: 1480 nM

Question: And the Activity [10]?
Answer: inactive

Question: Which inhibition [5] does the source give for `Cc1c(C(=O)NN2CCCCC2)nn(-c2ccc(Cl)cc2Cl)c1-c1ccc(I)cc1` here?
Answer: Active

Question: `CCCCCCCC/C=C\CCCCCCCC(=O)NCCO` [OLEOYLETHANOLAMIDE] was tested. Which EC50 [4] did it give?
Answer: 185 nM

Question: What about the EC50 [9] of the same compound?
Answer: 152 nM
